# Reference: ChEMBL document CHEMBL1153955, “Indolylarylsulfones bearing natural and unnatural amino acids. Discovery of potent inhibitors of HIV-1 non-nucleoside wild type and resistant mutant strains reverse transcriptase and coxsackie B4 virus” (J Med Chem, 2009)
# Assays:
# [1] = Cytotoxicity against african green monkey Vero cells assessed as drug level causing microscopically detectable alteration of normal cell morphology after 3 days; type: cell-based; details: chlorocebus sabaeus
# Procedure, shortened: (§1)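 Serial compound dilutions added to confluent HeLa or Vero monolayers. MCC = minimum concentration causing microscopically detectable alteration of cell morphology after 3 days of incubation.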
# [2] = test system: Felid alphaherpesvirus 1; experiment: Antiviral activity against Feline herpesvirus in feline […] cells assessed as inhibition of virus-induced cytopathicity; type: functional, organism-based
# [3] = target: Human immunodeficiency virus type 1 reverse transcriptase (Human immunodeficiency virus 1, UniProt Q72547); experiment: Inhibition of HIV1 reverse transcriptase p66/p51; details: read-out: IC50
# [4] = test system: Human immunodeficiency virus 1; experiment: Antiviral activity against HIV1 3B in human CEM cells assessed as protection against virus-induced cytopathicity after 4 days; type: functional, organism-based; details: Human immunodeficiency virus 1, 3B, CCRF-CEM, 96 h
# Procedure, shortened: (§2)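 CEM cells (~3 × 10⁵ cells/mL) infected with ~100 CCID₅₀ per mL of HIV-1 (IIIB) or HIV-2 (ROD), then seeded into wells containing compound dilutions. After 4 days at 37 °C, syncytium (giant cell) formation was examined microscopically. EC₅₀ = concentration protecting CEM cells from HIV cytopathicity by 50%.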
# [5] = target: Human immunodeficiency virus type 1 reverse transcriptase (Human immunodeficiency virus 1, UniProt Q72547, L100I); experiment: Inhibition of HIV1 reverse transcriptase p66/p51 L100I mutant; details: read-out: IC50
# Procedure, shortened: (§3)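 Substrate was 0.5 µg poly(rA)/oligo(dT) 10:1 (0.3 µM 3′-OH ends) with 10 µM [³H]dTTP, at 37 °C. Acid-precipitable radioactivity was counted on GF/C filters after TCA washes.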
# [6] = target: Human immunodeficiency virus type 1 reverse transcriptase (Human immunodeficiency virus 1, UniProt Q72547, Y181I); experiment: Inhibition of HIV1 reverse transcriptase p66/p51 Y181I mutant; details: read-out: IC50; procedure, shortened: as §3
# [7] = test system: Human alphaherpesvirus 1; experiment: Antiviral activity against HSV1 KOS in human HEL cells assessed as protection against virus-induced cytopathicity; type: functional, organism-based; details: Human alphaherpesvirus 1, KOS
# [8] = Antiproliferative activity against human Molt4/C8 cells after 3 days; type: cell-based; details: MOLT-4, 72 h
# Procedure, shortened: (§4)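 Cells seeded at 5 × 10⁴ to 7.5 × 10⁴ cells/200 µL with or without serial compound dilutions; incubated at 37 °C for 2 days (L1210) or 3 days (Molt4/C8, CEM). Cell numbers counted with a Coulter counter. CC₅₀ = concentration reducing proliferation by 50% versus untreated controls, read from plots of cell number (% of control) against concentration. Means of at least two independent experiments.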
# [9] = test system: Influenza A virus H3N2; experiment: Antiviral activity against influenza H3N2 virus in MDCK cells assessed as reduction of virus-induced cytopathicity by visual cytopathic effect scoring method; type: functional, organism-based
# [10] = test system: Sindbis virus; experiment: Antiviral activity against Sindbis virus in african green monkey Vero cells assessed as protection against virus-induced cytopathicity; type: functional, organism-based
# Procedure, shortened: (§5)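 Confluent cell monolayers inoculated with 100 CCID₅₀ virus. After 1-2 h adsorption, residual virus removed and cultures incubated with varying compound concentrations. Cytopathicity scored once it reached completion in untreated infected controls. EC₅₀ = dose reducing virus-induced cytopathogenicity by 50%.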
# [11] = test system: Vesicular stomatitis virus; experiment: Antiviral activity against VSV in human HeLa cells assessed as protection against virus-induced cytopathicity; type: functional, organism-based
# [12] = test system: Vaccinia virus; experiment: Antiviral activity against Vaccinia virus Lederle in human HEL cells assessed as protection against virus-induced cytopathicity; type: functional, organism-based; details: Orthopoxvirus vaccinia
# [13] = Cytotoxicity against MDCK cells assessed as drug level causing microscopically detectable alteration of normal cell morphology; type: cell-based, Canis lupus familiaris; details: dog
# [14] = test system: CCRF-CEM; experiment: Antiproliferative activity against human CEM cells after 3 days; type: cell-based; details: 72 h; procedure, shortened: as §4
# [15] = test system: Punta Toro virus; experiment: Antiviral activity against Punta Toro virus in african green monkey Vero cells assessed as protection against virus-induced cytopathicity; type: functional, organism-based; procedure, shortened: as §5
# [16] = test system: Coxsackievirus B4; experiment: Antiviral activity against Coxsackievirus B4 in african green monkey Vero cells assessed as protection against virus-induced cytopathicity; type: functional, organism-based; details: Enterovirus B; procedure, shortened: as §5
# [17] = test system: Coxsackievirus B4; experiment: Antiviral activity against Coxsackievirus B4 in human HeLa cells assessed as protection against virus-induced cytopathicity; type: functional, organism-based; details: Enterovirus B; procedure, shortened: as §5
# [18] = test system: Influenza B virus; experiment: Antiviral activity against influenza B virus in MDCK cells assessed as reduction of virus-induced cytopathicity by visual cytopathic effect scoring method; type: functional, organism-based
# [19] = target: Human immunodeficiency virus type 1 reverse transcriptase (Human immunodeficiency virus 1, UniProt Q72547, K103N); experiment: Inhibition of HIV1 reverse transcriptase p66/p51 K103N mutant; details: read-out: IC50; procedure, shortened: as §3
# [20] = test system: L1210; experiment: Antiproliferative activity against mouse L1210 cells after 2 days; type: cell-based; details: L1210, 48 h; procedure, shortened: as §4
# [21] = test system: Mammalian orthoreovirus 1; experiment: Antiviral activity against Reovirus 1 in african green monkey Vero cells assessed as protection against virus-induced cytopathicity; type: functional, organism-based; details: Mammalian orthoreovirus 1, Vero; procedure, shortened: as §5
# [22] = Cytotoxicity against feline CRFK cells by MTS assay; type: cell-based, Felis catus; details: cat
# [23] = test system: Feline coronavirus; experiment: Antiviral activity against Feline coronavirus in feline […] cells assessed as inhibition of virus-induced cytopathicity; type: functional, organism-based; details: Alphacoronavirus 1
# [24] = test system: Human alphaherpesvirus 2; experiment: Antiviral activity against HSV2 G in human HEL cells assessed as protection against virus-induced cytopathicity; type: functional, organism-based; details: Human alphaherpesvirus 2, strain G; procedure, shortened: as §5
# [25] = test system: Vesicular stomatitis virus; experiment: Antiviral activity against VSV in human HEL cells assessed as protection against virus-induced cytopathicity; type: functional, organism-based
# [26] = test system: Influenza A virus; experiment: Antiviral activity against influenza H1N1 virus in MDCK cells assessed as reduction of virus-induced cytopathicity by MTS method; type: functional, organism-based; details: Influenza A virus, H1N1, MDCK
# [27] = test system: Human alphaherpesvirus 1; experiment: Antiviral activity against thymidine kinase deficient and acyclovir resistant HSV1 KOS in human HEL cells assessed as protection against virus-induced cytopathicity; type: functional, organism-based; details: Human alphaherpesvirus 1, KOS
# [28] = test system: Influenza B virus; experiment: Antiviral activity against influenza B virus in MDCK cells assessed as reduction of virus-induced cytopathicity by MTS method; type: functional, organism-based
# [29] = test system: Influenza A virus; experiment: Antiviral activity against influenza H1N1 virus in MDCK cells assessed as reduction of virus-induced cytopathicity by visual cytopathic effect scoring method; type: functional, organism-based
# [30] = Cytotoxicity against human HEL cells assessed as drug level causing microscopically detectable alteration of normal cell morphology after 3 days; type: cell-based
# [31] = Cytotoxicity against MDCK cells by MTS assay; type: cell-based, Canis lupus familiaris; details: dog
# [32] = test system: Influenza A virus H3N2; experiment: Antiviral activity against influenza H3N2 virus in MDCK cells assessed as reduction of virus-induced cytopathicity by MTS method; type: functional, organism-based
# [33] = test system: Human immunodeficiency virus 2; experiment: Antiviral activity against HIV2 ROD in human CEM cells assessed as protection against virus-induced cytopathicity after 4 days; type: functional, organism-based; details: Human immunodeficiency virus 2, ROD, CCRF-CEM, 96 h; procedure, shortened: as §2
# [34] = Cytotoxicity against human HeLa cells assessed as drug level causing microscopically detectable alteration of normal cell morphology after 3 days; type: cell-based; procedure, shortened: as §1
# [35] = test system: Respiratory syncytial virus; experiment: Antiviral activity against RSV Long in human HeLa cells assessed as protection against virus-induced cytopathicity; type: functional, organism-based; procedure, shortened: as §5
# [36] = test system: Human respirovirus 3; experiment: Antiviral activity against Parainfluenza virus type 3 in african green monkey Vero cells assessed as protection against virus-induced cytopathicity; type: functional, organism-based; details: Human respirovirus 3, Vero; procedure, shortened: as §5
SMILES,MCC at 72 h [1],EC50 [2],IC50 [3],EC50 [4],IC50 [5],IC50 [6],EC50 [7],IC50 [8],EC50 [9],EC50 [10],EC50 [11],EC50 [12],MCC [13],IC50 [14],EC50 [15],EC50 [16],EC50 [17],EC50 [18],IC50 [19],IC50 [20],other results
Cc1cc(C)cc(S(=O)(=O)c2c(C(=O)NCCC(N)=O)[nH]c3ccc(Br)cc23)c1,100 µM,> 4 µM,0.086 µM,0.0011 µM,0.169 µM,8.57 µM,> 4 µM,25 µM,> 4 µM,> 20 µM,> 20 µM,> 4 µM,20 µM,36 µM,> 20 µM,16 µM,11 µM,> 4 µM,0.42 µM,46 µM,EC50 [21]: > 20 µM; CC50 [22]: 15.6 µM; EC50 [23]: > 4 µM; EC50 [24]: > 4 µM; EC50 [25]: > 4 µM; EC50 [26]: > 4 µM; EC50 [27]: > 4 µM; EC50 [28]: > 4 µM; EC50 [29]: > 4 µM; MCC at 72 h [30]: 20 µM; CC50 [31]: 8.5 µM; EC50 [32]: > 4 µM; EC50 [33]: 23 µM; MCC at 72 h [34]: ≥ 20 µM; EC50 [35]: ≥ 20 µM; EC50 [36]: > 20 µM
Cc1cc(C)cc(S(=O)(=O)c2c(C(=O)NCCC(N)=O)[nH]c3ccc([N+](=O)[O-])cc23)c1,> 100 µM,> 100 µM,0.027 µM,0.0016 µM,0.204 µM,5.53 µM,> 20 µM,> 500 µM,> 20 µM,> 100 µM,> 100 µM,> 20 µM,100 µM,≥ 500 µM,> 100 µM,> 100 µM,> 100 µM,> 20 µM,0.474 µM,> 500 µM,EC50 [21]: > 100 µM; CC50 [22]: > 100 µM; EC50 [23]: > 100 µM; EC50 [24]: > 20 µM; EC50 [25]: > 20 µM; EC50 [26]: > 20 µM; EC50 [27]: > 20 µM; EC50 [28]: > 20 µM; EC50 [29]: > 20 µM; MCC at 72 h [30]: ≥ 20 µM; CC50 [31]: > 100 µM; EC50 [32]: > 20 µM; EC50 [33]: > 10 µM; MCC at 72 h [34]: > 100 µM; EC50 [35]: > 100 µM; EC50 [36]: > 100 µM
Cc1cc(C)cc(S(=O)(=O)c2c(C(=O)NC(C)C(N)=O)[nH]c3ccc([N+](=O)[O-])cc23)c1 (centres undefined),> 100 µM,> 20 µM,0.022 µM,0.0038 µM,0.209 µM,4.21 µM,> 20 µM,44 µM,> 20 µM,> 100 µM,> 100 µM,> 20 µM,100 µM,66 µM,> 100 µM,> 100 µM,≥ 20 µM,> 20 µM,0.362 µM,96 µM,EC50 [21]: > 100 µM; CC50 [22]: 82.1 µM; EC50 [23]: > 20 µM; EC50 [24]: > 20 µM; EC50 [25]: > 20 µM; EC50 [26]: > 20 µM; EC50 [27]: > 20 µM; EC50 [28]: > 20 µM; EC50 [29]: > 20 µM; MCC at 72 h [30]: 100 µM; CC50 [31]: 95.9 µM; EC50 [32]: > 20 µM; EC50 [33]: > 10 µM; MCC at 72 h [34]: > 100 µM; EC50 [35]: > 100 µM; EC50 [36]: > 100 µM
Cc1cc(C)cc(S(=O)(=O)c2c(C(=O)NC(C)C(N)=O)[nH]c3ccc(Cl)c(F)c23)c1 (centres undefined),100 µM,> 20 µM,0.062 µM,0.0037 µM,0.27 µM,6.28 µM,> 20 µM,22 µM,> 4 µM,> 20 µM,> 4 µM,> 20 µM,20 µM,21 µM,> 20 µM,20 µM,> 4 µM,> 4 µM,1.52 µM,30 µM,EC50 [21]: > 20 µM; CC50 [22]: 51.4 µM; EC50 [23]: > 20 µM; EC50 [24]: > 20 µM; EC50 [25]: > 20 µM; EC50 [26]: > 4 µM; EC50 [27]: > 20 µM; EC50 [28]: > 4 µM; EC50 [29]: > 4 µM; MCC at 72 h [30]: 100 µM; CC50 [31]: 6.5 µM; EC50 [32]: > 4 µM; EC50 [33]: > 10 µM; MCC at 72 h [34]: 20 µM; EC50 [35]: > 4 µM; EC50 [36]: > 20 µM
